SMILES strings stand for the structures. Calls of active or inactive are those of the source. The calls are words filed in the database; no cut-off is given here.

Results on 43 molecules are retold here after ChEMBL document CHEMBL4673342, “Lipid-Lowering Activities of Cucurbitacins Isolated from Trichosanthes cucumeroides and Their Synthetic Derivatives” (2020).

The subject of this assay is HepG2. Put plainly: Induction of […] uptake in human HepG2 cells at 5 uM by DIL probe based fluorescence assay. It is filed as functional, cell-based. Put shortly:
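HepG2 cells (passages 4–11) in DMEM/10% FBS were treated with DMSO or compound at 5 µM, then given DiI-labelled human plasma LDL (20 µg/mL) for 3 h at 37 °C in the dark. After ice-cold PBS/0.4% albumin rinses, cell-bound dye was extracted with isopropanol and fluorescence read at 520–578 nm. Uptake rate is relative to DMSO. Positive control nagilactone B at 5 µM; n = 3.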

For the molecule `CO[C@@H](CC(=O)[C@](C)(O)[C@H]1[C@H](O)C[C@@]2(C)[C@@H]3CC=C4[C@@H](C[C@H](O)C(=O)C4(C)C)[C@]3(C)C(=O)C[C@]12C)C(C)(C)O`, the result was Active.
To `CC(=O)OC(C)(C)CCC(=O)[C@](C)(O)[C@H]1C(=O)C[C@@]2(C)[C@@H]3CC=C4[C@@H](C[C@H](O)C(=O)C4(C)C)[C@]3(C)C(=O)C[C@]12C` belongs “inactive”; to `CC(=O)O[C@@H]1C[C@@]2(C)[C@@H]3CC=C4[C@@H](CC(=O)[C@H](OC(C)=O)C4(C)C)[C@]3(C)C(=O)C[C@]2(C)[C@H]1[C@@](C)(O)C(=O)/C=C/C(C)(C)OC(C)=O`, “inactive”.
Then `CC(=O)OC(C)(C)[C@H](O)CC(=O)[C@](C)(O)[C@H]1[C@H](O)C[C@@]2(C)[C@@H]3[C@@H](O)C=C4[C@@H](CC(=O)[C@@H](O)C4(C)C)[C@]3(C)C(=O)C[C@]12C`, with “Active”; and `CC(=O)OC(C)(C)[C@@H](O)CC(=O)[C@](C)(O)[C@H]1[C@H](O)C[C@@]2(C)[C@@H]3[C@@H](O)C=C4[C@@H](CC(=O)[C@@H](O)C4(C)C)[C@]3(C)C(=O)C[C@]12C`, with “Active”; and `CCC(=O)O[C@H]1C[C@@H]2C(=CC[C@@H]3[C@@]2(C)C(=O)C[C@]2(C)[C@@H]([C@@](C)(O)C(=O)CCC(C)(C)OC(C)=O)[C@H](OC(=O)CC)C[C@@]32C)C(C)(C)C1=O`, with “inactive”.
To `CC(=O)OC(C)(C)/C=C/C(=O)[C@](C)(O)[C@H]1[C@H](O)C[C@@]2(C)[C@@H]3CC=C4[C@@H](C[C@H](O)C(=O)C4(C)C)[C@]3(C)C(=O)C[C@]12C` belongs “Active”; to `CC(=O)OC1C[C@@H]2C(=CC(=O)[C@@H]3[C@@]2(C)C(=O)C[C@]2(C)[C@@H]([C@@](C)(O)C(=O)CCC(C)(C)OC(C)=O)[C@H](OC(C)=O)C[C@@]32C)C(C)(C)C1O` (stereo partly drawn), “Active”.
For the molecule `CC(=O)O[C@@H]1C[C@@]2(C)[C@@H]3CC=C4[C@@H](CC(=O)[C@H](OC(C)=O)C4(C)C)[C@]3(C)C(=O)C[C@]2(C)[C@H]1[C@@](C)(O)C(=O)CCC(C)(C)OC(C)=O`, the outcome was inactive.
To `CC(=O)O[C@H]1C[C@@H]2C(=CC[C@@H]3[C@@]2(C)C(=O)C[C@]2(C)[C@@H]([C@@](C)(O)C(=O)CCC(C)(C)OC(C)=O)[C@H](OC(C)=O)C[C@@]32C)C(C)(C)C1=O` belongs “inactive”; to `CC(=O)OC(C)(C)CCC(=O)[C@](C)(O)[C@H]1C(=O)C[C@@]2(C)[C@@H]3CC=C4[C@@H](CC(=O)C(=O)C4(C)C)[C@]3(C)C(=O)C[C@]12C`, “inactive”; to `CC(=O)OC(C)(C)CCC(=O)[C@](C)(O)[C@H]1[C@H](O)C[C@@]2(C)[C@@H]3CC=C4[C@@H](CC(=O)OC4(C)C)[C@]3(C)C(=O)C[C@]12C`, “Active”.
To `CC(=O)OC(C)(C)CCC(=O)[C@](C)(O)[C@H]1[C@H](O)C[C@@]2(C)[C@@H]3CC=C4[C@@H](C[C@H](O)C(=O)C4(C)C)[C@]3(C)C(=O)C[C@]12C` belongs “Active”; to `CC(=O)OC(C)(C)/C=C/C(=O)[C@](C)(O)[C@H]1[C@H](O)C[C@@]2(C)[C@@H]3CC=C4[C@@H](C[C@H](OC5O[C@H](CO)[C@@H](O)[C@H](O)[C@H]5C)C(=O)C4(C)C)[C@]3(C)C(=O)C[C@]12C` (stereo partly drawn), “Active”.
To `CC(=O)OC(C)(C)/C=C/C(=O)[C@](C)(O)[C@H]1C(=O)C[C@@]2(C)[C@@H]3CC=C4[C@@H](CC(=O)C(=O)C4(C)C)[C@]3(C)C(=O)C[C@]12C` belongs “inactive”.
Consider `CC(=O)OC(C)(C)/C=C/C(=O)[C@](C)(O)[C@H]1[C@H](O)C[C@@]2(C)[C@@H]3CC=C4[C@@H](C[C@H](OC(=O)c5ccccc5)C(=O)C4(C)C)[C@]3(C)C(=O)C[C@]12C`, for which the result was inactive.
Then `CC(C)(O)CCC(=O)[C@](C)(O)[C@H]1[C@H](O)C[C@@]2(C)[C@@H]3CC=C4[C@@H](C=C(O)C(=O)C4(C)C)[C@]3(C)C(=O)C[C@]12C`, with “Active”; and `CC(=O)O[C@H]1C[C@@H]2C(=CC(=O)[C@@H]3[C@@]2(C)C(=O)C[C@]2(C)[C@@H]([C@@](C)(O)C(=O)/C=C/C(C)(C)OC(C)=O)[C@H](OC(=O)O)C[C@@]32C)C(C)(C)C1=O`, with “Active”.
Then `CC(=O)OC(C)(C)/C=C/C(=O)[C@](C)(O)[C@H]1[C@H](O)C[C@@]2(C)[C@@H]3CC=C4[C@@H](CC(=O)[C@H](O)C4(C)C)[C@]3(C)C(=O)C[C@]12C`, with “Active”; and `CC(=O)OC(C)(C)CCC(=O)[C@](C)(O)[C@H]1[C@H](O)C[C@@]2(C)[C@@H]3[C@@H](O)C=C4[C@@H](CC(=O)[C@@H](O)C4(C)C)[C@]3(C)C(=O)C[C@]12C`, with “Active”.
Then `CC(=O)OC(C)(C)CCC(=O)[C@](C)(O)[C@H]1[C@H](O)C[C@@]2(C)[C@@H]3CC=C4[C@@H](C[C@H](OC5O[C@H](CO)[C@@H](O)[C@H](O)[C@H]5C)C(=O)C4(C)C)[C@]3(C)C(=O)C[C@]12C` (stereo partly drawn), with “Active”; and `CC(=O)O[C@H]1C[C@@H]2C(=CC[C@@H]3[C@@]2(C)C(=O)C[C@]2(C)[C@@H]([C@@](C)(O)C(=O)/C=C/C(C)(C)OC(C)=O)[C@H](OC(=O)O)C[C@@]32C)C(C)(C)C1=O`, with “inactive”.
With `CC(=O)OC(C)(C)/C=C/C(=O)[C@](C)(O)[C@H]1[C@H](OC(=O)c2ccccc2)C[C@@]2(C)[C@@H]3CC=C4[C@@H](C[C@H](OC(=O)c5ccccc5)C(=O)C4(C)C)[C@]3(C)C(=O)C[C@]12C`, the result was inactive.
Consider `CC(=O)OC(C)(C)/C=C/C(=O)[C@](C)(O)[C@H]1[C@H](O)C[C@@]2(C)[C@@H]3[C@@H](O)C=C4[C@@H](C[C@H](O)C(=O)C4(C)C)[C@]3(C)C(=O)C[C@]12C`, for which the outcome was Active.
To `CC(C)(O)/C=C/C(=O)[C@](C)(O)[C@H]1[C@H](O)C[C@@]2(C)[C@@H]3CC=C4[C@@H](C[C@H](O)[C@@H](O)C4(C)C)[C@]3(C)C(=O)C[C@]12C` belongs “Active”.
To `CC1(C)C(=O)[C@@H](O)C[C@@H]2C1=CC[C@@H]1[C@@]2(C)C(=O)C[C@]2(C)[C@@H]([C@@](C)(O)C(=O)C[C@H](O)C(C)(C)O)[C@H](O)C[C@@]12C` belongs “Active”.
Then `CC(=O)OC(C)(C)CCC(=O)[C@](C)(O)[C@H]1[C@H](O)C[C@@]2(C)[C@@H]3CC=C(C(C)(C)O)[C@@H](CC(=O)O)[C@]3(C)C(=O)C[C@]12C`, with “Active”.
`CO[C@H](CC(=O)[C@](C)(O)[C@H]1[C@H](O)C[C@@]2(C)[C@@H]3CC=C4[C@@H](C[C@H](O)C(=O)C4(C)C)[C@]3(C)C(=O)C[C@]12C)C(C)(C)O`: the outcome was Active.
Then `CC(=O)OC(C)(C)CCC(=O)[C@](C)(O)[C@H]1[C@H](OC(=O)c2ccccc2)C[C@@]2(C)[C@@H]3CC=C4[C@@H](C[C@H](OC(=O)c5ccccc5)C(=O)C4(C)C)[C@]3(C)C(=O)C[C@]12C`, with “inactive”; and `CC(=O)OC(C)(C)CCC(=O)[C@](C)(O)[C@H]1[C@H](O)C[C@@]2(C)[C@@H]3CC=C(C(C)(C)C(=O)O)[C@@H](CC(=O)O)[C@]3(C)C(=O)C[C@]12C`, with “Active”; and `CC(=O)O[C@@H]1C[C@@]2(C)[C@@H]3CC=C4[C@@H](CC(=O)[C@H](O)C4(C)C)[C@]3(C)C(=O)C[C@]2(C)[C@H]1[C@@](C)(O)C(=O)/C=C/C(C)(C)OC(C)=O`, with “inactive”.
Then `CC(=O)OC(C)(C)/C=C/C(=O)[C@](C)(O)[C@H]1[C@H](O)C[C@@]2(C)[C@@H]3[C@@H](O)C=C4[C@@H](CC(=O)[C@H](O)C4(C)C)[C@]3(C)C(=O)C[C@]12C`, with “Active”; and `CC(=O)OC(C)(C)CCC(=O)[C@](C)(O)[C@H]1[C@H](O)C[C@@]2(C)[C@@H]3CC=C4[C@@H](C[C@H](OC(=O)c5ccccc5)C(=O)C4(C)C)[C@]3(C)C(=O)C[C@]12C`, with “inactive”.
To `CC(C)(O)/C=C/C(=O)[C@](C)(O)[C@H]1[C@H](O)C[C@@]2(C)[C@@H]3CC=C4[C@@H](C=C(O)C(=O)C4(C)C)[C@]3(C)C(=O)C[C@]12C` belongs “Active”; to `CC(=O)O[C@H]1C(=O)C[C@@H]2C(=CC[C@@H]3[C@@]2(C)C(=O)C[C@]2(C)[C@@H]([C@@](C)(O)C(=O)CCC(C)(C)OC(C)=O)[C@H](O)C[C@@]32C)C1(C)C`, “inactive”; to `CC(=O)OC(C)(C)CCC(=O)[C@](C)(O)[C@H]1[C@H](O)C[C@@]2(C)[C@@H]3CC=C4[C@@H](C[C@H](OC(=O)CCC(=O)O)C(=O)C4(C)C)[C@]3(C)C(=O)C[C@]12C`, “inactive”.
Consider `CC(C)(O)/C=C/C(=O)[C@](C)(O)[C@H]1[C@H](O)C[C@@]2(C)[C@@H]3CC=C4[C@@H](CC(O)C(=O)C4(C)C)[C@]3(C)C(=O)C[C@]12C` (stereo partly drawn), for which the outcome was Active.
Consider `CC(=O)O[C@@H]1C[C@@]2(C)[C@@H]3CC=C4[C@@H](C[C@H](O)C(=O)C4(C)C)[C@]3(C)C(=O)C[C@]2(C)[C@H]1[C@@](C)(O)C(=O)/C=C/C(C)(C)OC(C)=O`, for which the outcome was inactive.
Then `CC(C)(O)CCC(=O)[C@](C)(O)[C@H]1[C@H](O)C[C@@]2(C)[C@@H]3CC=C4[C@@H](C[C@H](O)C(=O)C4(C)C)[C@]3(C)C(=O)C[C@]12C`, with “Active”; and `CC(=O)OC(C)(C)CCC(=O)[C@](C)(O)[C@H]1[C@H](O)C[C@@]2(C)[C@@H]3[C@@H](O)C=C4[C@@H](C[C@H](O)C(=O)C4(C)C)[C@]3(C)C(=O)C[C@]12C`, with “Active”; and `CC(=O)O[C@H]1C[C@@H]2C(=CC[C@@H]3[C@@]2(C)C(=O)C[C@]2(C)[C@@H]([C@@](C)(O)C(=O)/C=C/C(C)(C)OC(C)=O)[C@H](O)C[C@@]32C)C(C)(C)C1=O`, with “inactive”.
`CC1(C)C(=O)[C@@H](O)C[C@@H]2C1=C[C@H](O)[C@@H]1[C@@]2(C)C(=O)C[C@]2(C)[C@@H](C=O)[C@H](O)C[C@@]12C`: the result was Active.
In the case of `CC(=O)OC(C)(C)/C=C/C(=O)[C@](C)(O)[C@H]1C(=O)C[C@@]2(C)[C@@H]3CC=C4[C@@H](C[C@H](O)C(=O)C4(C)C)[C@]3(C)C(=O)C[C@]12C`, the outcome was inactive.
